In series [1] the test system is Human immunodeficiency virus 1. The experiment in a line: Antiviral activity against Laboratory adapted HIV-1 BaL infected in human PBMC cells assessed as reduction in viral transmission to TZM-bl cells pretreated for 1 hr before viral transmission and further incubated for 48 hrs by luciferase based assay. The format is functional, cell-based. The conditions noted are these: Human immunodeficiency virus 1, BaL. The gist of the method: (§1)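 PBMC from healthy HIV-negative donors infected with replication-competent virus in the presence of 30 μg/ml DEAE-dextran. On day 4 post-infection, cells washed free of virus and counted. 2 × 10⁴ infected PBMC/well pretreated with escalating compound for 1 h at 37 °C, then co-cultured 48 h with TZM-bl targets (10⁴/well, plated 24 h before). TZM-bl lysed, luciferase read, IC50 calculated.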

Series [2] relates to Human immunodeficiency virus 1. The experiment in a line: Antiviral activity against HIV-1 ADA infected in human MOLT-4 cells assessed as reduction in viral transmission to TZM-bl cells incubated for 48 hrs by luciferase based assay. The format is functional, organism-based. The conditions noted are these: Human immunodeficiency virus 1, ADA, MOLT-4, 48 h.
Series [3] relates to Human immunodeficiency virus 1. The experiment in a line: Antiviral activity against clinical isolate HIV-1 92US657 infected in human PBMC cells assessed as reduction in viral transmission to TZM-bl cells pretreated for 1 hr before viral transmission and further incubated for 48 hrs by luciferase based assay. The note with it: Human immunodeficiency virus 1, 92US657, PBMC. The format is functional, cell-based. The gist of the method: as §1

Series [4] concerns Human immunodeficiency virus 1. The experiment in a line: Antiviral activity against pseudovirus HIV-1 HXB-2 harboring Env M426L mutant infected in human U87.CD4.CXCR4 cells assessed as reduction in viral infection pretreated for 30 mins before viral infection and measured after 3 days by luciferase based assay. The format is functional, cell-based, M:B_HXB2R. The gist of the method: (§2)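 Pseudoviruses made in HEK293T by co-transfecting an Env-deleted backbone (pSG3Δenv or pNL4-3.Luc.R-.E-) with an HXB-2 Env plasmid carrying single or double substitutions; Env sequences confirmed by sequencing. Virus pretreated 30 min with graded compound, added to U87-CD4-CXCR4 cells (1 × 10⁴/well, plated overnight), incubated 3 days. Cells lysed, luciferase measured, IC50 calculated.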

Series [5] relates to Human immunodeficiency virus 1. The experiment in a line: Antiviral activity against pseudovirus HIV-1 HXB-2 harboring Env N425K mutant infected in human U87.CD4.CXCR4 cells assessed as reduction in viral infection pretreated for 30 mins before viral infection and measured after 3 days by luciferase based assay. The format is functional, cell-based, M:B_HXB2R. The gist of the method: as §2

Series [6] has as its system Human immunodeficiency virus 1. The experiment in a line: Antiviral activity against pseudovirus HIV-1 HXB-2 harboring Env M475I mutant infected in human U87.CD4.CXCR4 cells assessed as reduction in viral infection pretreated for 30 mins before viral infection and measured after 3 days by luciferase based assay. The format is functional, cell-based, M:B_HXB2R. The method, boiled down:
as §2

A short description of series [7]: Solubility in 2 % DMSO at pH 7.4 at 500 uM incubated for 90 mins in shaker by spectrophotometry. In kind it is physicochemical. The method, boiled down:
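DMSO stock diluted to 500 μM in universal aqueous buffer pH 7.4 with 2 or 5% DMSO final; quadruplicate, 90 min shaking at room temperature in filter plate, vacuum filtered; filtrate in 20% acetonitrile read by UV absorbance at six wavelengths. Filtrate/standard ratio binned as ~500, 100–500 or <100 μM.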

Series [8] relates to Human immunodeficiency virus 1. The experiment in a line: Antiviral activity against pseudovirus HIV-1 HXB-2 harboring wild type Env infected in human U87.CD4.CXCR4 cells assessed as reduction in viral infection pretreated for 30 mins before viral infection and measured after 3 days by luciferase based assay. The note with it: Human immunodeficiency virus 1, M:B_HXB2R. The format is functional, cell-based.

Series [9] deals with Human immunodeficiency virus 1. As to the kind of experiment: Antiviral activity against Laboratory adapted HIV-1 LA1 infected in human PBMC cells assessed as reduction in viral transmission to TZM-bl cells pretreated for 1 hr before viral transmission and further incubated for 48 hrs by luciferase based assay. The format is functional, organism-based. The conditions noted are these: Human immunodeficiency virus 1, LA1, PBMC. The gist of the method:
as §1

Results on 1 compound are retold here after ChEMBL document CHEMBL4715822, “Structure-based lead optimization to improve antiviral potency and ADMET properties of phenyl-1H-pyrrole-carboxamide entry inhibitors targeted to HIV-1 gp120” (Eur J Med Chem, 2018).

As a reminder, the IC50 is the concentration that inhibits the measured activity by half. Usually solubility (kinetic) stands for the concentration staying in solution when a stock, usually in DMSO, is diluted into the medium. On to `COc1cnc(-n2cnc(C)n2)c2[nH]cc(C(=O)C(=O)N3CCN(C(=O)c4ccccc4)CC3)c12`, for which the IC50 in series [1] is 100 nM; in series [2] it was 400 nM; in series [3], 100 nM; in series [4], 230 nM; in series [5] it was 8 nM; in series [6], 50 nM. Besides, the figures for the IC50 in [8] and in series [9] were 8 nM and 100 nM, respectively. This compound registered a kinetic solubility at […], 500 µM in series [7] of under 100 µM.
